In ChEMBL document CHEMBL4706553, “Discovery of potent small molecule PROTACs targeting mutant EGFR” (Eur J Med Chem, 2020):
The source made the active and inactive calls. The rule behind the calls is not given here.

Assays:
HCC827 [1] = experiment: Antiproliferative activity against human HCC827 cells expressing EGFR del19 mutant assessed as cell growth inhibition measured after 72 hrs by MTT assay; assay type: functional, cell-based; conditions: HCC827, 72 h
Method in brief: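 HCC827 cells were kept in RPMI-1640 with 10% heat-inactivated FBS, 1% sodium pyruvate, 1% glutamine and 1% penicillin-streptomycin at 37 °C and 5% CO₂, seeded at 3000–8000/well and rested 24 h. Compounds were applied as a concentration series for 72 h. MTT (5 mg/mL stock in PBS) was given for 4 h, then medium was removed and DMSO added. IC50 came from nonlinear regression (log inhibitor vs response).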

NCI-H1975 [2] = experiment: Antiproliferative activity against human H1975 cells expressing EGFR L858R/T790M mutant assessed as cell growth inhibition measured after 72 hrs by MTT assay; assay type: functional, cell-based; conditions: NCI-H1975, 72 h
Method in brief: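 MTT assay on H1975 cells grown in RPMI-1640 with 10% heat-inactivated FBS and 1% penicillin-streptomycin at 37 °C and 5% CO₂. Cells were seeded at 3000–8000 per well and left 24 h, then exposed to a concentration series for 72 h. MTT (5 mg/mL stock in PBS) was added for 4 h, supernatant removed and formazan dissolved in DMSO. IC50 was fitted by nonlinear regression (log inhibitor vs response).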

HCC827 [3] = experiment: Induction of apoptosis in human HCC827 cells assessed as apoptotic cells at 100 nM measured after 48 hrs by AnnexinV-FITC/propidium iodide staining based flow cytometry analysis relative to control; assay type: functional
Method in brief: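 To measure apoptosis, cells were seeded at 0.5–1 × 10⁶ per well, grown 24 h, then treated for 48 h. Collected cells were stained with an Annexin V-FITC apoptosis detection kit following its instructions, and apoptosis rate was read by flow cytometry. n = 2.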

NCI-H1975 [4] = experiment: Induction of cell cycle arrest in human NCI-H1975 cells assessed as accumulation at G1 phase measured at 333 to 1000 nM measured after 48 hrs by propidium iodide staining based flow cytometry analysis; assay type: functional; conditions: dose 333-1000 nM
Method in brief: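 Cell cycle: cells were seeded at 0.5–1 × 10⁶ per well for 24 h, then treated 48 h. They were collected and washed twice in PBS, stained with PI/RNase at 37 °C for 15 min, and analysed by flow cytometry. n = 2.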

[5] = test system: von Hippel-Lindau disease tumor suppressor/Epidermal growth factor receptor (Homo sapiens), P00533+P40337 [UNDEFINED MUTATION]; experiment: Protac activity at VHL/EGFR del19 mutant in human HCC827 cells assessed as maximal induction of EGFR degradation at 33 nM measured after 48 hrs by Western blot analysis; assay type: cell-based
Method in brief: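 HCC827 cells seeded at 0.5–1 × 10⁶ per well, then treated at the stated concentrations for 48 h. EGFR by Western blot; n = 3. DC₅₀ (concentration giving 50% EGFR loss) by nonlinear regression, log(inhibitor) vs response.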

[6] = target: von Hippel-Lindau disease tumor suppressor/Epidermal growth factor receptor (Homo sapiens, UniProt P00533+P40337, T790M/L858R); experiment: Protac activity at VHL/EGFR L858R/T790M mutant in human H1975 cells assessed as induction of degradation of EGFR incubated for 48 hrs by Western blot analysis; assay type: cell-based; conditions: nci-h1975
Method in brief: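 H1975 cells exposed to the stated concentrations for 48 h. EGFR by Western blot; n = 3. DC₅₀ by nonlinear regression, log(inhibitor) vs response.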

HCC827 [7] = experiment: Effect on Akt protein expression in human HCC827 cells at 0.003 to 0.33 uM incubated for 48 hrs by Western blot analysis; assay type: functional, cell-based; conditions: dose 0.003-0.33 µM
[8] = test system: von Hippel-Lindau disease tumor suppressor/Epidermal growth factor receptor (Homo sapiens), P00533+P40337 [UNDEFINED MUTATION]; experiment: Protac activity at VHL/EGFR del19 mutant in human HCC827 cells assessed as induction of EGFR degradation at 1 to 33 nM incubated for 24 hrs by Western blot analysis; assay type: cell-based; conditions: dose 1-33 nM
Method in brief: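 HCC827 cells seeded at 0.5–1 × 10⁶ per well, grown 24 h, then treated at the stated concentrations for 24 h. EGFR^del19 level by Western blot with anti-EGFR antibody and β-actin loading control.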

[9] = test system: von Hippel-Lindau disease tumor suppressor/Epidermal growth factor receptor (Homo sapiens), P00533+P40337 [L858R,T790M]; experiment: Protac activity at VHL/EGFR L858R/T790M mutant in human H1975 cells assessed as induction of degradation of EGFR at 0.33 to 1 uM incubated for 24 hrs by Western blot analysis; assay type: cell-based; conditions: NCI-H1975, dose 0.33-1 µM
Method in brief: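 H1975 cells, after 24 h seeding, treated at the stated concentrations for 24 h. EGFR by Western blot with β-actin loading control.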

[10] = test system: von Hippel-Lindau disease tumor suppressor/Epidermal growth factor receptor (Homo sapiens), P00533+P40337 [UNDEFINED MUTATION]; experiment: Protac activity at VHL/EGFR del19 mutant in human HCC827 cells assessed as induction of EGFR degradation at 0.033 uM pretreated with ubiquitination inhibitor, MLN4924 for 2 hrs followed by incubation with compound for 24 hrs by Western blot analysis; assay type: cell-based
[11] = test system: von Hippel-Lindau disease tumor suppressor/Epidermal growth factor receptor (Homo sapiens), P00533+P40337 [UNDEFINED MUTATION]; experiment: Protac activity at VHL/EGFR del19 mutant in human HCC827 cells assessed as induction of EGFR degradation at 0.033 uM pretreated with EGFR inhibitor, F for 2 hrs followed by incubation with compound for 24 hrs by Western blot analysis; assay type: cell-based
[12] = test system: von Hippel-Lindau disease tumor suppressor/Epidermal growth factor receptor (Homo sapiens), P00533+P40337 [UNDEFINED MUTATION]; experiment: Protac activity at VHL/EGFR del19 mutant in human HCC827 cells assessed as induction of EGFR degradation at 0.033 uM pretreated with VHL ligand, VHL-L for 2 hrs followed by incubation with compound for 24 hrs by Western blot analysis; assay type: cell-based
[13] = test system: von Hippel-Lindau disease tumor suppressor/Epidermal growth factor receptor (Homo sapiens), P00533+P40337 [UNDEFINED MUTATION]; experiment: Protac activity at VHL/EGFR del19 mutant in human HCC827 cells assessed as induction of EGFR degradation at 0.033 uM pretreated with VHL ligand, VHL-Ac for 2 hrs followed by incubation with compound for 24 hrs by Western blot analysis; assay type: cell-based
[14] = test system: von Hippel-Lindau disease tumor suppressor/Epidermal growth factor receptor (Homo sapiens), P00533+P40337 [UNDEFINED MUTATION]; experiment: Protac activity at VHL/EGFR del19 mutant in human HCC827 cells assessed as induction of EGFR degradation at 0.033 uM pretreated with proteasome inhibitor, MG132 for 2 hrs followed by incubation with compound for 24 hrs by Western blot analysis; assay type: cell-based
[15] = test system: von Hippel-Lindau disease tumor suppressor/Epidermal growth factor receptor (Homo sapiens), P00533+P40337 [L858R,T790M]; experiment: Protac activity at VHL/EGFR L858R/T790M mutant in human H1975 cells assessed as induction of degradation of EGFR at 100 to 333 nM precultured in medium without FBS followed by incubation with compound for 16 hrs by Western blot analysis; assay type: cell-based; conditions: NCI-H1975, dose 100-333 nM
Method in brief: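 HCC827 or H1975 cells precultured 8 h in medium with or without FBS, then treated at the stated concentrations for 16 h. EGFR protein by Western blot; n = 3.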

[16] = test system: von Hippel-Lindau disease tumor suppressor/Epidermal growth factor receptor (Homo sapiens), P00533+P40337 [L858R,T790M]; experiment: Protac activity at VHL/EGFR L858R/T790M mutant in human H1975 cells assessed as induction of degradation of EGFR at 0.1 uM pretreated with mTOR inhibitor, rapamycin for 8 hrs followed by incubation with compound for 16 hrs by Western blot analysis; assay type: cell-based; conditions: NCI-H1975
Method in brief: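 H1975 cells given rapamycin at the stated concentrations for 8 h, then compound for 16 h. EGFR by Western blot; n = 3.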

In the case of `Cc1ncsc1-c1ccc(CNC(=O)[C@@H]2C[C@@H](O)CN2C(=O)[C@@H](NC(=O)CCCCCCN2CCN(c3ccc(Nc4ncc5nc(Nc6ccccc6)n(C6CCCC6)c5n4)cc3)CC2)C(C)(C)C)cc1`, the IC50 (HCC827 [1]) is reported as 0.83 nM, the IC50 (NCI-H1975 [2]) is reported as 203 nM and the Activity (HCC827 [3]) is reported as 44.8%. For the same compound, the Activity (NCI-H1975 [4]) was “Active”, the Emax [5] was 80.4% and the DC50 [6] was 126 nM. For the same compound, the Activity (HCC827 [7]) was “inactive”, the Activity [8] was “Active” and the Activity [9] was “Active”. For the same compound, the Activity [10] was “inactive”, the Activity [11] was “inactive” and the Activity [12] was “Active”. For the same compound, the Activity [13] was “inactive”, the Activity [14] was “Active” and the Activity [15] was “Active”. For the same compound, the Activity [16] was “Active”.
